How the values were obtained:
Mus musculus [1] = assay: In Vivo detection in Mice brains after oral administration of 58.33 mg/kg detected in the form of AZT 5`-P after 24 hr; assay type: functional
Mus musculus [2] = assay: In Vivo detection in Mice brains after oral administration of 58.33 mg/kg detected in the form of AZT phosphodiester 2 after 2 hr; assay type: functional
Mus musculus [3] = assay: In Vivo detection of total AZT in Mice brains after oral administration of 58.33 mg/kg after 48 hr; assay type: functional
Method in brief: (§1)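 Male Swiss mice (18–20 g) dosed orally with a 3 mM solution in […] vehicle; decapitated at 0.5–48 h. Brains were homogenized in acetonitrile-water (3:1), centrifuged at 6000g for 40 min at 4 °C, lyophilized, redissolved in water and filtered (0.45 µm). Reversed-phase C18 column-switching HPLC with diode-array detection; standard spiking; vehicle-fed controls. Three mice per point, triplicates.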

Mus musculus [4] = assay: In Vivo detection of total AZT in Mice brains after oral administration of 58.33 mg/kg after 1 hr; assay type: functional; method in brief: as §1
Mus musculus [5] = assay: In Vivo detection in Mice plasma after oral administration of 20 mg/kg detected in the form of AZT phosphodiester 2 after 0.5 hr; assay type: functional, organism-based; design: dose 20 mg/kg
Mus musculus [6] = assay: In Vivo detection in Mice brains after oral administration of 58.33 mg/kg detected in the form of AZT after 24 hr; assay type: functional
Mus musculus [7] = assay: In Vivo detection in Mice plasma after oral administration of 58.33 mg/kg detected in the form of AZT after 8 hr; assay type: functional, organism-based; design: dose 58.33 mg/kg
Method in brief: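 Male Swiss mice (18–20 g, six weeks old) given the test substance or vehicle ([…]) by gavage as a 3 mM solution (1.5 µmol/mouse). Aortic blood was collected into heparinized tubes at 0.5–48 h and centrifuged at 13000g for 10 min. Plasma was stored at -22 °C and analysed by HPLC. Three mice were used per time point, in triplicate. Values were not corrected for recovery.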

Mus musculus [8] = assay: In Vivo detection in Mice plasma after oral administration of 58.33 mg/kg detected in the form of AZT 5`-P after 2 hr; assay type: functional, organism-based; design: dose 58.33 mg/kg
Mus musculus [9] = assay: In Vivo detection in Mice plasma after oral administration of 41.63 mg/kg detected in the form of AZT after 48 hr; assay type: functional, organism-based; design: dose 41.63 mg/kg
Mus musculus [10] = assay: In Vivo detection in Mice plasma after oral administration of 41.63 mg/kg detected in the form of AZT after 0.5 hr; assay type: functional, organism-based; design: dose 41.63 mg/kg
Mus musculus [11] = assay: In Vivo detection in Mice brains after oral administration of 41.63 mg/kg detected in the form of AZT after 2 hr; assay type: functional
Mus musculus [12] = assay: In Vivo detection in Mice brains after oral administration of 41.63 mg/kg detected in the form of AZT phosphodiester 2 after 4 hr; assay type: functional
Mus musculus [13] = assay: In Vivo detection in Mice plasma after oral administration of 41.63 mg/kg detected in the form of AZT after 2 hr; assay type: functional, organism-based; design: dose 41.63 mg/kg
Mus musculus [14] = assay: In Vivo detection in Mice brains after oral administration of 41.63 mg/kg detected in the form of AZT 5`-P after 4 hr; assay type: functional
Mus musculus [15] = assay: In Vivo detection in Mice plasma after oral administration of 41.63 mg/kg detected in the form of AZT phosphodiester 2 after 8 hr; assay type: functional, organism-based; design: dose 41.63 mg/kg

Q: For `CCCCCCCCCCCCCCCCOP(=O)(OCCO[C@H]1O[C@H](CO)[C@@H](O)[C@H](O)[C@@H]1O)OCC1OC(n2cc(C)c(=O)[nH]c2=O)CC1N=[N+]=[N-]` (stereo not given in full), which Brain content (Mus musculus [1]) is on record?
A: Its Brain content is 81.3 nmol/g.

Q: What about the Brain content (Mus musculus [2]) of the same compound?
A: Its Brain content is 5.2 nmol/g.

Q: And the Brain content (Mus musculus [3])?
A: The Brain content was 63.5 nM ml-1.

Q: What about the Brain content (Mus musculus [4]) of the same compound?
A: The Brain content was 156.7 nM ml-1.

Q: And the Plasma content (Mus musculus [5])?
A: Its Plasma content is 0 nM ml-1.

Q: What about the Brain content (Mus musculus [6]) of the same compound?
A: Its Brain content is 1.4 nmol/g.

Q: What about the Plasma content (Mus musculus [7]) of the same compound?
A: Its Plasma content is 8.6 nM ml-1.

Q: What about the Plasma content (Mus musculus [8]) of the same compound?
A: Its Plasma content is 4 nM ml-1.

Q: Which results are given for `Cc1cn([C@H]2C[C@H](N=[N+]=[N-])[C@@H](COP(=O)(O)OCCO[C@H]3O[C@H](CO)[C@@H](O)[C@H](O)[C@@H]3O)O2)c(=O)[nH]c1=O`?
A: Plasma content (Mus musculus [9]): 0 nM ml-1; Plasma content (Mus musculus [10]): 31.6 nM ml-1; Brain content (Mus musculus [11]): 1.2 nmol/g; Brain content (Mus musculus [12]): 7.9 nM ml-1; Plasma content (Mus musculus [13]): 3.1 nM ml-1; Brain content (Mus musculus [14]): 59.3 nmol/g; Plasma content (Mus musculus [15]): 0 nM ml-1

Reference: ChEMBL document CHEMBL1125520, “Improved brain delivery of AZT using a glycosyl phosphotriester prodrug” (1992)
